Reference: ChEMBL document CHEMBL1124748, “Preparation of triazolo[1,5-c]pyrimidines as potential antiasthma agents” (J Med Chem, 1990)

test system: Mus musculus; assay: Effective dose (ip) evaluated by Passive cutaneous anaphylaxis test (PCA) by injecting IgE serum intradermally in mice; call rule not given here

SMILES	ED50 [mg/kg]
Nc1nc2ccnc(-c3ccncc3)n2n1	14
Nc1nc2ccnc(-c3cccc(C(F)(F)F)c3)n2n1	166
Cn1c(=O)c2nc[nH]c2n(C)c1=O.O [THEOPHYLLINE]	140
Nc1nc2ccnc(Cc3cccc(C(F)(F)F)c3)n2n1	178
Nc1nc2ccnc(-c3ccccc3F)n2n1	218
Nc1nc2ccnc(-c3ccc(F)cc3)n2n1	178
Nc1nc2ccnc(-c3cccc(OC(F)F)c3)n2n1	138
Nc1nc2ccnc(-c3cccc(Br)c3)n2n1	142

test system: not listed separately; assay: Antiasthmatic activity against the immunoglobulin E (IgE) antigen using the human basophil asthma model.; format: functional
Summary of the method: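 Leukocytes washed and resuspended in pH 7.4 buffer (25 mM PIPES, 110 mM NaCl, 5 mM KCl, 0.6 mM CaCl2, 1.0 mM MgCl2, 0.03% HSA). Cells preincubated with drug 10 min at 37 °C, then incubated 1 h at 37 °C with shaking. Histamine in HClO4-treated supernatants measured fluorometrically against lysed-cell totals. Triplicates, controls sextuplicate. IC50 from linear regression of percent release.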

SMILES	IC50 [µM]
CC(=O)Nc1nc2ccnc(-c3cccc(C(F)(F)F)c3)n2n1	20
Nc1nc2ccnc(-c3cccc(Cl)c3)n2n1	4.3
Nc1nc2ccnc(-c3cccc([N+](=O)[O-])c3)n2n1	3.8
Nc1nc2ccnc(-c3ccncc3)n2n1	18
Nc1nc2ccnc(-c3cccc(C(F)(F)F)c3)n2n1	2.2
CC(=O)Nc1nc2c(C)cnc(-c3cccc([N+](=O)[O-])c3)n2n1	11
Cn1c(=O)c2nc[nH]c2n(C)c1=O.O [THEOPHYLLINE]	309
Nc1nc2ccnc(-c3cc[n+]([O-])cc3)n2n1	5.6
CCOC(=O)c1ccc(-c2nccc3nc(N)nn23)cc1	16.5
Nc1nc2ccnc(-c3cccc(C=O)c3)n2n1	0.7
Nc1nc2ccnc(-c3cc(C(F)(F)F)cc(C(F)(F)F)c3)n2n1	0.7
Cc1ccc(S(=O)(=O)Nc2cccc(-c3nccc4nc(N)nn34)c2)cc1	1.5
CC(=O)Nc1nc2c(C)cnc(-c3cccc(NS(=O)(=O)c4ccc(C)cc4)c3)n2n1	51.8
C#Cc1cccc(-c2nccc3nc(N)nn23)c1	12.6
Cc1cnc(-c2cccc(C(F)(F)F)c2)n2nc(N)nc12	5.6
Cc1cnccc1-c1nccc2nc(N)nn12	2.5
Nc1nc2ccnc(-c3ccc(F)cc3)n2n1	31.3
O=C(O)c1cc(=O)c2c(OCC(O)COc3cccc4oc(C(=O)O)cc(=O)c34)cccc2o1 [CROMOLYN SODIUM]	1000
OC(CCl)CNc1nc2ccnc(-c3cccc(C(F)(F)F)c3)n2n1 (stereo unspecified)	9.3
Cc1cnc(-c2cccc([N+](=O)[O-])c2)n2nc(N)nc12	8.7
CCOC(=O)c1cccc(-c2nccc3nc(N)nn23)c1	11.5
Nc1nc2ccnc(-c3cccc(OC(F)F)c3)n2n1	3.4
CN(C)C(=O)c1cccc(-c2nccc3nc(N)nn23)c1	3.5
Nc1nc2ccnc(-c3cccc(C(Cl)Cl)c3)n2n1	1
Nc1nc2ccnc(-c3cccnc3)n2n1	14
Nc1nc2ccnc(-c3cccc(Br)c3)n2n1	3.7
CC(=O)Nc1nc2ccnc(-c3cccc(NS(=O)(=O)c4ccc(C)cc4)c3)n2n1	1.6
Cc1cccc(-c2nccc3nc(N)nn23)c1	5.5
CNc1nc2ccnc(-c3cccc(C(F)(F)F)c3)n2n1	10.2

test system: not listed separately; assay: Antiasthmatic activity against the immunoglobulin E (IgE) antigen using the human basophil asthma model; I = Inactive at 48 uM; format: functional

SMILES	IC50
Nc1nc2ccnc(-c3cccc(C(=O)O)c3)n2n1	Not Active
CN(C)c1nc2ccnc(-c3cccc(C(F)(F)F)c3)n2n1	Not Active
Nc1nc2ccnc(-c3ccc[n+]([O-])c3)n2n1	Not Active
CCOC(=O)CN(C(C)=O)c1nc2ccnc(-c3cccc(C(F)(F)F)c3)n2n1	Not Active
Cc1cnc(-c2ccc(C(F)(F)F)cc2)n2nc(N)nc12	Not Active
Nc1nc2ccnc(-c3ccccc3)n2n1	Not Active
Cc1ccc(S(=O)(=O)Nc2cccc(-c3ncc(C)c4nc(N)nn34)c2)cc1	Not Active
Cc1cnc(-c2cccc([N+](=O)[O-])c2)n2nc(N3CCOCC3)nc12	Not Active
CC(=O)N(C)c1nc2ccnc(-c3cccc(C(F)(F)F)c3)n2n1	Not Active
CN(C)/C=N/c1nc2ccnc(-c3cccc(C(F)(F)F)c3)n2n1	Not Active
CCOC(=O)CNc1nc2ccnc(-c3cccc(C(F)(F)F)c3)n2n1	Not Active
Nc1nc2ccnc(-c3ccccn3)n2n1	Not Active
FC(F)(F)c1cccc(-c2nccc3nc(NCC4CO4)nn23)c1 (stereo unspecified)	Not Active
Nc1nc2ccnc(-c3ccc(C(F)(F)F)cc3)n2n1	Not Active
Nc1nc2ccnc(Cc3cccc(C(F)(F)F)c3)n2n1	Not Active
CC(=O)Nc1nc2c(C)cnc(-c3cccc(N)c3)n2n1	Not Active
Nc1nc2ccnc(-c3cccc(F)c3)n2n1	Not Active

SMILES	IC50
CCCc1c(C)nc(-c2cccc(C(F)(F)F)c2)n2nc(N)nc12	Not Active
Cc1cc2nc(N)nn2c(-c2cccc(C(F)(F)F)c2)n1	Not Active
Cc1cc2nc(N)nn2c(-c2ccc(C(F)(F)F)cc2)n1	Not Active
CC(=O)Nc1nc2ccnc(-c3cccc([N+](=O)[O-])c3)n2n1	Not Active
Cc1cnc(-c2ccccc2)n2nc(N)nc12	Not Active
Nc1nc2ccnc(-c3ccccc3F)n2n1	Not Active
FC(F)(F)c1cccc(-c2nccc3ncnn23)c1	Not Active
C[n+]1cccc(-c2nccc3nc(N)nn23)c1.[I-]	Not Active
Cc1cccnc1-c1nccc2nc(N)nn12	Not Active
CCCc1cc2nc(N)nn2c(-c2cccc(C(F)(F)F)c2)n1	Not Active
Cc1cnc(-c2cccc([N+](=O)[O-])c2)n2nc(Cl)nc12	Not Active
CNc1cccc(-c2ncc(C)c3nc(NC)nn23)c1	Not Active
Nc1nc2cc(C(F)(F)F)nc(-c3cccc(C(F)(F)F)c3)n2n1	Not Active
Nc1nc2ccnc(-c3cc(Cl)cc(Cl)c3)n2n1	Not Active
Cc1cnc(-c2cccc(N)c2)n2nc(N)nc12	Not Active
Nc1nc2ccnc(-c3cccs3)n2n1	Not Active
Nc1nc2ccnc(-c3cccc(CO)c3)n2n1	Not Active
